Laboratory results taken from ChEMBL document CHEMBL4257580, “Tanshinone-IIA-Based Analogues of Imidazole Alkaloid Act as Potent Inhibitors To Block Breast Cancer Invasion and Metastasis in Vivo” (J Med Chem, 2018).
Active and inactive are the calls of the source. The rule behind the calls is not given here.

What was measured:
HepG2 = assay: Antiproliferative activity against human HepG2 cells after 72 hrs by MTT assay; assay type: functional, cell-based; details: HepG2, 72 h
Procedure, shortened: (§1)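 A549, HeLa, HepG2 and normal liver L02 cells kept in DMEM with 10% FBS at 37 °C under 5% CO2. Plated at 5×10^3 cells/well for 24 h, then treated with graded concentrations for 72 h. Viability measured by MTT reduction (5 h), formazan dissolved in DMSO and read at 570 nm. Three repeats.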

MDA-MB-231 [1] = assay: Induction of morphological changes in human MDA-MB-231 cells assessed as roughening of cell membrane surface with large and numerous particles at 5 to 20 uM after 72 hrs; assay type: functional, cell-based
MDA-MB-231 [2] = assay: Antimetastasis activity in human MDA-MB-231 cells assessed upregulation of GSKbeta protein expression at 5 to 15 uM after 72 hrs by Western blot analysis; assay type: functional, cell-based
Procedure, shortened: (§2)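 Cells treated with 0, 5, 10 or 15 μM for 72 h. Lysates quantified by BCA, equal protein resolved on 10% tricine SDS-PAGE and transferred to nitrocellulose. Membranes blocked in 5% milk/TBST, then primary antibodies 1:1000 overnight at 4 °C and HRP secondary 1:2000 for 1 h at room temperature. Three independent experiments.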

MDA-MB-231 [3] = assay: Cell cycle arrest in human MDA-MB-231 cells assessed as up-regulation of p21 expression at 5 to 15 uM after 72 hrs by Western blot analysis; assay type: functional, cell-based; procedure, shortened: as §2
MDA-MB-231 [4] = assay: Cell cycle arrest in human MDA-MB-231 cells assessed as accumulation at S phase at 10 uM after 72 hrs by propidium iodide staining based flow cytometry (reference value: 42.60%); assay type: functional
MDA-MB-231 [5] = assay: Antimigratory activity in human MDA-MB-231 cells at 3 uM up to 72 hrs by wound healing assay relative to control; assay type: functional
Procedure, shortened: (§3)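 Scratch assay: 1×10^5 cells/well grown to more than 80% confluence and wounded with a pipette tip. Cells then incubated with 0, 3 or 6 μM in serum-free DMEM for 72 h. The same field was imaged repeatedly over 3 days. Migration rate is wound filling, averaged over 10 fields; three independent experiments, mean ± SD.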

MDA-MB-231 [6] = assay: Induction of apoptosis in human MDA-MB-231 cells assessed as early apoptotic cells at 10 uM after 72 hrs by annexin-V/propidium iodide double staining based flow cytometry (reference value: 0.02%); assay type: functional
MDA-MB-231 [7] = assay: Antimigratory activity in human MDA-MB-231 cells up to 72 hrs by wound healing assay; assay type: functional, cell-based; procedure, shortened: as §3
MDA-MB-231 [8] = assay: Antitumor activity in human MDA-MB-231 cells xenografted in fil1:EGFP transgenic zebrafish sub-intestinal vessels assessed as reduction in tumor area at 5 uM measured every 24 hrs for 96 hrs by fluorescence microscopy; assay type: functional, cell-based
Procedure, shortened: (§4)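 Tg(fli1:EGFP) embryos at 48 hpf injected with 10–50 nL of DiI-labelled cells (~10^7 cells/mL in serum-free DMEM) into the perivitelline space near the subintestinal vessels. Ten embryos per well kept in 2 mL aquaculture water with 0 or 5 μM for 96 h. Imaged every 24 h by fluorescence microscopy; tumour area and trunk/tail fluorescence quantified, n=10/group, three experiments.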

MDA-MB-231 [9] = assay: Induction of morphological changes in human MDA-MB-231 cells assessed as unevening of cell membrane surface with large and numerous particles at 5 to 20 uM after 72 hrs; assay type: functional, cell-based
MDA-MB-231 [10] = assay: Induction of apoptosis in human MDA-MB-231 cells assessed as early apoptotic cells at 5 uM after 72 hrs by annexin-V/propidium iodide double staining based flow cytometry (reference value: 0.02%); assay type: functional
MDA-MB-231 [11] = assay: Antiangiogenesis activity in human MDA-MB-231 cells xenografted in fil1:EGFP transgenic zebrafish sub-intestinal vessels assessed as slowing of the sprout of angiogenesis at 5 uM measured every 24 hrs by fluorescence microscopy; assay type: functional, cell-based; procedure, shortened: as §4
MDA-MB-231 [12] = assay: Cell cycle arrest in human MDA-MB-231 cells assessed as accumulation at G2 phase at 15 uM after 72 hrs by propidium iodide staining based flow cytometry (reference value: 8%); assay type: functional
MDA-MB-231 [13] = assay: Cell cycle arrest in human MDA-MB-231 cells assessed as accumulation at G1 phase at 5 uM after 24 hrs by propidium iodide staining based flow cytometry (reference value: 49.40%)
HeLa = assay: Antiproliferative activity against human HeLa cells after 72 hrs by MTT assay; assay type: functional, cell-based; procedure, shortened: as §1
Danio rerio = species: Danio rerio; assay: Ecotoxicity in fil1:EGFP transgenic zebrafish embryo up to 50 uM after 96 hrs by microscopic analysis; assay type: organism-based; details: in vivo
MDA-MB-231 [14] = assay: Cell cycle arrest in human MDA-MB-231 cells assessed as accumulation at S phase at 5 uM after 72 hrs by propidium iodide staining based flow cytometry (reference value: 42.60%); assay type: functional
MDA-MB-231 [15] = assay: Cell cycle arrest in human MDA-MB-231 cells assessed as accumulation at G1 phase at 10 uM after 72 hrs by propidium iodide staining based flow cytometry (reference value: 49.40%); assay type: functional
MDA-MB-231 [16] = assay: Induction of DNA damage in human MDA-MB-231 cells assessed as increase in gammaH2AX focal positive cells up to 20 uM after 24 hrs by SYBR Green1-staining based fluorescence microscopy; assay type: functional, cell-based
MDA-MB-231 [17] = assay: Induction of DNA damage in human MDA-MB-231 cells assessed as increase in olive tail moment at 10 to 20 uM by comet assay; assay type: functional, cell-based
Procedure, shortened: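 Neutral comet assay on cells treated with 0, 10 or 20 μM for 24 h. DNA stained with SYBR Green I and imaged by fluorescence microscopy. Olive tail moment measured on 50 randomly selected cells per slide.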

MDA-MB-231 [18] = assay: Cell cycle arrest in human MDA-MB-231 cells assessed as accumulation at G2 phase at 10 uM after 72 hrs by propidium iodide staining based flow cytometry (reference value: 8%); assay type: functional
MDA-MB-231 [19] = assay: Antimetastasis activity in human MDA-MB-231 cells assessed as changes in cell morphology at 5 to 10 uM after 24 hrs by based laser confocal microscopy
MDA-MB-231 [20] = assay: Induction of DNA damage in human MDA-MB-231 cells assessed as up-regulation of gammaH2AX expression at 2 to 15 uM by Western blot analysis; assay type: functional, cell-based
MDA-MB-231 [21] = assay: Induction of apoptosis in human MDA-MB-231 cells assessed as late apoptotic cells at 15 uM after 72 hrs by annexin-V/propidium iodide double staining based flow cytometry (reference value: 0.12%); assay type: functional
MDA-MB-231 [22] = assay: Antiinvasive activity against human MDA-MB-231 cells assessed as reduction in number of black holes at 6 uM after 24 hrs by FITC-gelatin based confocal microscopy; assay type: functional, cell-based
Procedure, shortened: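 Coverslips coated with poly-L-lysine, fixed with glutaraldehyde, overlaid with 0.2% FITC-gelatin in PBS/2% sucrose and quenched with sodium borohydride. Cells (2×10^5/well) plated with 0, 3 or 6 μM at 37 °C for 24 h. Gelatin degradation, seen as nonfluorescent dark holes, imaged by laser confocal microscopy; F-actin counterstained with rhodamine-phalloidin.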

MDA-MB-231 [23] = assay: Antimetastasis activity in human MDA-MB-231 cells assessed reduction in FAK protein expression at 5 to 15 uM after 72 hrs by Western blot analysis; assay type: functional, cell-based; procedure, shortened: as §2
MDA-MB-231 [24] = assay: Antiangiogenesis activity in human MDA-MB-231 cells xenografted in fil1:EGFP transgenic zebrafish sub-intestinal vessels assessed as inhibition of cell migration at 5 uM measured every 24 hrs for 96 hrs by fluorescence microscopy; assay type: functional, cell-based; procedure, shortened: as §4

IC50 (HepG2): 21.2 µM
IC50 (HeLa): 39.8 µM
SMILES: Cc1coc2c3ccc4c(c3c3[nH]c(-c5ccc(O)cc5)nc3c12)CCCC4(C)C
Activity (MDA-MB-231 [1]): Active
Activity (MDA-MB-231 [2]): Active
Activity (MDA-MB-231 [3]): Active
Activity (MDA-MB-231 [4]): 51.5%
Activity (MDA-MB-231 [5]): <50%
Activity (MDA-MB-231 [6]): 3.87%
Activity (MDA-MB-231 [7]): Dose-dependent effect
Activity (MDA-MB-231 [8]): Active
Activity (MDA-MB-231 [9]): Active
Activity (MDA-MB-231 [10]): 2.22%
Activity (MDA-MB-231 [11]): Active
Activity (MDA-MB-231 [12]): 10.12%
Activity (MDA-MB-231 [13]): 42.38%
Activity (Danio rerio): Non-Toxic
Activity (MDA-MB-231 [14]): 46.41%
Activity (MDA-MB-231 [15]): 35.49%
Activity (MDA-MB-231 [16]): Active
Activity (MDA-MB-231 [17]): Active
Activity (MDA-MB-231 [18]): 13.01%
Activity (MDA-MB-231 [19]): Active
Activity (MDA-MB-231 [20]): Active
Activity (MDA-MB-231 [21]): 2.73%
Activity (MDA-MB-231 [22]): Active
Activity (MDA-MB-231 [23]): Active
Activity (MDA-MB-231 [24]): Active
